Test results taken from ChEMBL document CHEMBL1144140, “Diterpenes from the fruits of Vitex rotundifolia” (J Nat Prod, 1999).
Activity calls are given as the source filed them. The calls are words filed in the database; no cut-off is given here.

Key:
Assay type in all cases: functional
[1] = tested on: Radical scavenging activity; experiment: Antioxidant activity assessed as DPPH radical scavenging activity at 80 uM after 30 mins
In short: (§1)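 DPPH scavenging: test sample in EtOH added to 0.1 M acetic acid buffer pH 5.5 plus 0.5 mM DPPH EtOH solution (stock); stood 30 min at room temperature; absorbance read at 517 nm, activity given as change in optical density. Standards alpha-tocopherol and L-cysteine.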

[2] = tested on: Radical scavenging activity; experiment: Antioxidant activity assessed as DPPH radical scavenging activity at 40 uM after 30 mins; in short: as §1
[3] = tested on: Radical scavenging activity; experiment: Antioxidant activity assessed as DPPH radical scavenging activity at 20 uM after 30 mins; in short: as §1
[4] = Antioxidant activity at 0.5 mM by ferric-thiocyanate method
In short: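 Linoleic acid peroxidation (ferric thiocyanate): sample (final 0.5 mM) with linoleic acid in EtOH/0.05 M phosphate buffer pH 7.0, kept dark at 40 °C for 5 days; aliquot diluted in 75% EtOH, ammonium thiocyanate and ferrous chloride in HCl added, absorbance at 500 nm read at 3 min. Control lacked compound; alpha-tocopherol and BHA standards.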

[5] = tested on: Radical scavenging activity; experiment: Antioxidant activity assessed as DPPH radical scavenging activity at 10 uM after 30 mins; in short: as §1

| Structure (SMILES) | deltaA [1] | deltaA [2] | deltaA [3] | Activity [4] | deltaA [5] |
| --- | --- | --- | --- | --- | --- |
| CC(C)c1cc2c(cc1O)[C@@]1(C)CCCC(C)(C)[C@@H]1CC2 | 0.255 | 0.153 | 0.081 | Active | – |
| N[C@@H](CS)C(=O)O | 0.754 | 0.355 | 0.161 | – | – |
| Cc1c(C)c2c(c(C)c1O)CC[C@@](C)(CCC[C@H](C)CCC[C@H](C)CCCC(C)C)O2 | – | 0.934 | 0.471 | – | 0.252 |
| COc1ccc(O)c(C(C)(C)C)c1.COc1ccc(O)cc1C(C)(C)C | – | – | – | Active | – |
